Results from ChEMBL document CHEMBL1123985, “Oral absorption of cephalosporin antibiotics. 1. Synthesis, biological properties, and oral bioavailability of 7-(arylacetamido)-3-chloro cephalosporins in animals” (J Med Chem, 1988).
In brackets after ≈: the same amount, converted by molar mass.

Key:
[1] = Oral bioavailability in mouse; type: ADME, organism-based; conditions: in vivo
Procedure, shortened: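 Male Cox mice given water and liquid diet overnight; 20 mg/kg in saline (2 mg/mL) sc or orally; urine from collection cages plus bladder contents over 2 h; activity by agar well assay with Bacillus subtilis ATCC 6633. Bioavailability from percent dose excreted in urine after oral vs parenteral dosing.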

Escherichia coli = test: Minimum inhibitory concentration against EC14 strain Escherichia coli; type: functional
Klebsiella aerogenes = test: Minimum inhibitory concentration against EB17 strain of Enterobacter aerogenes; type: functional
Klebsiella pneumoniae = test: Minimum inhibitory concentration against X68 strain of Klebsiella pneumoniae; type: functional
Salmonella = test: Minimum inhibitory concentration against X514 strain of Salmonella; type: functional
[2] = Minimum inhibitory concentration against N9 strain of Shigella sonnei; type: functional
[3] = tested on: Staphylococcus epidermidis; test: Minimum inhibitory concentration against 222 strain of Staphylococcus epidermidis; type: functional
[4] = tested on: Staphylococcus epidermidis; test: Minimum inhibitory concentration against Epil strain of Staphylococcus epidermidis; type: functional
Staphylococcus aureus [5] = test: Minimum inhibitory concentration against S13E strain of Staphylococcus aureus; type: functional
Staphylococcus aureus [6] = test: Minimum inhibitory concentration against V41 strain of Staphylococcus aureus; type: functional
Staphylococcus aureus [7] = test: Minimum inhibitory concentration against X1.1 strain of Staphylococcus aureus; type: functional
Streptococcus pyogenes = test: Minimum inhibitory concentration against Streptococcus pyogenes C203; type: functional
[8] = Minimum inhibitory concentration against sens CL strain of Haemophilus influenzae; type: functional
[9] = Minimum inhibitory concentration against res 76 strain of Haemophilus influenzae; type: functional
Streptococcus pneumoniae = test: Minimum inhibitory concentration against Park strain of Streptococcus pneumoniae

For `O=C(Cc1ccc(O)cc1)N[C@@H]1C(=O)N2C(C(=O)O)=C(Cl)CS[C@H]12`, the bioavailability [1] was 14%, the MIC (Escherichia coli) was 32 µg/mL (≈ 86.8 µM) and the MIC (Klebsiella aerogenes) was > 128 µg/mL. For the same compound, the MIC (Klebsiella pneumoniae) was 8 µg/mL (≈ 21.7 µM), the MIC (Salmonella) was 8 µg/mL (≈ 21.7 µM) and the MIC [2] was 128 µg/mL (≈ 347 µM). For the same compound, the MIC [3] was 2 µg/mL (≈ 5.42 µM), the MIC [4] was 8 µg/mL (≈ 21.7 µM) and the MIC (Staphylococcus aureus [5]) was 128 µg/mL (≈ 347 µM). It also gave an MIC (Staphylococcus aureus [6]) of 16 µg/mL (≈ 43.4 µM), an MIC (Staphylococcus aureus [7]) of 2 µg/mL (≈ 5.42 µM) and an MIC (Streptococcus pyogenes) of 0.125 µg/mL (≈ 0.339 µM). The MIC [8] was 2 µg/mL (≈ 5.42 µM), the MIC [9] was 2 µg/mL (≈ 5.42 µM) and the MIC (Streptococcus pneumoniae) was 0.25 µg/mL (≈ 0.678 µM).
For `COC1=C(C(=O)O)N2C(=O)[C@@H](NC(=O)Cc3csc(N)n3)[C@H]2SC1`, the bioavailability [1] was < 5%, the MIC (Escherichia coli) was 8 µg/mL (≈ 21.6 µM) and the MIC (Klebsiella aerogenes) was 32 µg/mL (≈ 86.4 µM). The MIC (Klebsiella pneumoniae) was 8 µg/mL (≈ 21.6 µM), the MIC (Salmonella) was 2 µg/mL (≈ 5.4 µM) and the MIC [2] was 32 µg/mL (≈ 86.4 µM). The MIC [3] was 32 µg/mL (≈ 86.4 µM), the MIC [4] was 128 µg/mL (≈ 346 µM) and the MIC (Staphylococcus aureus [5]) was > 128 µg/mL. It also gave an MIC (Staphylococcus aureus [6]) of 32 µg/mL (≈ 86.4 µM), an MIC (Staphylococcus aureus [7]) of 8 µg/mL (≈ 21.6 µM) and an MIC (Streptococcus pyogenes) of 0.5 µg/mL (≈ 1.35 µM). It also gave an MIC [8] of 8 µg/mL (≈ 21.6 µM), an MIC [9] of 8 µg/mL (≈ 21.6 µM) and an MIC (Streptococcus pneumoniae) of 2 µg/mL (≈ 5.4 µM).
For `COC1=C(C(=O)O)N2C(=O)[C@@H](NC(=O)COc3ccccc3)[C@H]2SC1`, the bioavailability [1] was 14%, the MIC (Escherichia coli) was > 128 µg/mL and the MIC (Klebsiella aerogenes) was > 128 µg/mL. For the same compound, the MIC (Klebsiella pneumoniae) was > 128 µg/mL, the MIC (Salmonella) was > 128 µg/mL and the MIC [2] was > 128 µg/mL. The MIC [3] was 2 µg/mL (≈ 5.49 µM), the MIC [4] was 8 µg/mL (≈ 22 µM) and the MIC (Staphylococcus aureus [5]) was 16 µg/mL (≈ 43.9 µM). For the same compound, the MIC (Staphylococcus aureus [6]) was 32 µg/mL (≈ 87.8 µM), the MIC (Staphylococcus aureus [7]) was 2 µg/mL (≈ 5.49 µM) and the MIC (Streptococcus pyogenes) was 1 µg/mL (≈ 2.74 µM). The MIC [8] was 4 µg/mL (≈ 11 µM), the MIC [9] was 4 µg/mL (≈ 11 µM) and the MIC (Streptococcus pneumoniae) was 1 µg/mL (≈ 2.74 µM).
Work on `C=CC1=C(C(=O)O)N2C(=O)[C@@H](NC(=O)Cc3csc(N)n3)[C@H]2SC1` yielded a bioavailability [1] of 25%, an MIC (Escherichia coli) of 4 µg/mL (≈ 10.9 µM) and an MIC (Klebsiella aerogenes) of 128 µg/mL (≈ 349 µM). It also gave an MIC (Klebsiella pneumoniae) of 2 µg/mL (≈ 5.46 µM), an MIC (Salmonella) of 2 µg/mL (≈ 5.46 µM) and an MIC [3] of 1 µg/mL (≈ 2.73 µM). It also gave an MIC [4] of 8 µg/mL (≈ 21.8 µM), an MIC (Staphylococcus aureus [5]) of 16 µg/mL (≈ 43.7 µM) and an MIC (Staphylococcus aureus [6]) of 8 µg/mL (≈ 21.8 µM). The MIC (Staphylococcus aureus [7]) was 1 µg/mL (≈ 2.73 µM), the MIC (Streptococcus pyogenes) was 0.125 µg/mL (≈ 0.341 µM) and the MIC [8] was 4 µg/mL (≈ 10.9 µM). It also gave an MIC [9] of 2 µg/mL (≈ 5.46 µM) and an MIC (Streptococcus pneumoniae) of 0.5 µg/mL (≈ 1.36 µM).
In the case of `O=C(COc1ccc(O)cc1)N[C@@H]1C(=O)N2C(C(=O)O)=C(Cl)CS[C@H]12`, the bioavailability [1] is reported as 21%, the MIC (Escherichia coli) is reported as 64 µg/mL (≈ 166 µM) and the MIC (Klebsiella aerogenes) is reported as > 128 µg/mL. For the same compound, the MIC (Klebsiella pneumoniae) was > 128 µg/mL, the MIC (Salmonella) was 64 µg/mL (≈ 166 µM) and the MIC [2] was 64 µg/mL (≈ 166 µM). The MIC [3] was 1 µg/mL (≈ 2.6 µM), the MIC [4] was 16 µg/mL (≈ 41.6 µM) and the MIC (Staphylococcus aureus [5]) was 128 µg/mL (≈ 333 µM). It also gave an MIC (Staphylococcus aureus [6]) of 128 µg/mL (≈ 333 µM), an MIC (Staphylococcus aureus [7]) of 0.5 µg/mL (≈ 1.3 µM) and an MIC (Streptococcus pyogenes) of 0.06 µg/mL (≈ 0.156 µM). The MIC [8] was 2 µg/mL (≈ 5.2 µM), the MIC [9] was 1 µg/mL (≈ 2.6 µM) and the MIC (Streptococcus pneumoniae) was 0.125 µg/mL (≈ 0.325 µM).
In the case of `Cc1nc(CC(=O)N[C@@H]2C(=O)N3C(C(=O)O)=C(Cl)CS[C@H]23)cs1`, the bioavailability [1] is reported as 66%, the MIC (Klebsiella aerogenes) is reported as > 128 µg/mL and the MIC (Salmonella) is reported as 4 µg/mL (≈ 10.7 µM). It also gave an MIC [2] of 64 µg/mL (≈ 171 µM) and an MIC (Streptococcus pneumoniae) of 1 µg/mL (≈ 2.67 µM).
For `O=C(Cc1csc(Cl)n1)N[C@@H]1C(=O)N2C(C(=O)O)=C(Cl)CS[C@H]12`, the bioavailability [1] was 56%, the MIC (Klebsiella aerogenes) was > 128 µg/mL and the MIC (Salmonella) was 8 µg/mL (≈ 20.3 µM). For the same compound, the MIC [2] was 64 µg/mL (≈ 162 µM) and the MIC (Streptococcus pneumoniae) was 0.5 µg/mL (≈ 1.27 µM).
In the case of `O=C(Cc1ccsc1)N[C@@H]1C(=O)N2C(C(=O)O)=C(Cl)CS[C@H]12`, the bioavailability [1] is reported as 47%, the MIC (Escherichia coli) is reported as 8 µg/mL (≈ 22.3 µM) and the MIC (Klebsiella aerogenes) is reported as > 128 µg/mL. For the same compound, the MIC (Klebsiella pneumoniae) was 2 µg/mL (≈ 5.57 µM), the MIC (Salmonella) was 1 µg/mL (≈ 2.79 µM) and the MIC [2] was 32 µg/mL (≈ 89.2 µM). It also gave an MIC [3] of 1 µg/mL (≈ 2.79 µM), an MIC [4] of 4 µg/mL (≈ 11.1 µM) and an MIC (Staphylococcus aureus [5]) of 16 µg/mL (≈ 44.6 µM). The MIC (Staphylococcus aureus [6]) was 8 µg/mL (≈ 22.3 µM), the MIC (Staphylococcus aureus [7]) was 0.5 µg/mL (≈ 1.39 µM) and the MIC (Streptococcus pyogenes) was 0.125 µg/mL (≈ 0.348 µM). The MIC [8] was 1 µg/mL (≈ 2.79 µM), the MIC [9] was 1 µg/mL (≈ 2.79 µM) and the MIC (Streptococcus pneumoniae) was 0.125 µg/mL (≈ 0.348 µM).
For `COCC1=C(C(=O)O)N2C(=O)[C@@H](NC(=O)COc3ccccc3)[C@H]2SC1`, the bioavailability [1] was 19%, the MIC (Escherichia coli) was > 128 µg/mL and the MIC (Klebsiella aerogenes) was > 128 µg/mL. For the same compound, the MIC (Klebsiella pneumoniae) was > 128 µg/mL, the MIC (Salmonella) was > 128 µg/mL and the MIC [2] was > 128 µg/mL. For the same compound, the MIC [3] was 0.25 µg/mL (≈ 0.661 µM), the MIC [4] was 0.5 µg/mL (≈ 1.32 µM) and the MIC (Staphylococcus aureus [5]) was 32 µg/mL (≈ 84.6 µM). The MIC (Staphylococcus aureus [6]) was 0.5 µg/mL (≈ 1.32 µM), the MIC (Staphylococcus aureus [7]) was 0.25 µg/mL (≈ 0.661 µM) and the MIC (Streptococcus pyogenes) was 0.06 µg/mL (≈ 0.159 µM). The MIC [8] was 2 µg/mL (≈ 5.29 µM), the MIC [9] was 2 µg/mL (≈ 5.29 µM) and the MIC (Streptococcus pneumoniae) was 0.125 µg/mL (≈ 0.33 µM).
